Source: PubChem (The Scripps Research Institute Molecular Screening Center)
In the library only some 4.6% were active in any assay of this set; here they are far more common.
OX1R antag-1: OX1R (HCRTR1) antagonists, primary screen, fluorescence, CHO/OX1R cells, Fluo-8 calcium, orexin A; Orexin/Hypocretin receptor type 1 (Homo sapiens), O43613; Fluo-8 calcium fluorescence; inhibition, % at 5 µM; 330,000 compounds, 0.43% hits; AID 434989, 2010;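 active = inhibition above its plate's threshold, mean inhibition of all tested compounds on the plate plus 3 SD, cut at about 37% in these data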
OX1R antag-2: antagonists of human orexin 1 receptor (OX1R); Orexin/Hypocretin receptor type 1 (Homo sapiens), O43613; OX1R-expressing cells, FRET antagonist read-out; inhibition, % at 6.6 µM; 330,000 compounds, 1.8% hits; AID 485270, 2010; in the data active = inhibition mostly above about 38%, no sharp cut-off; inactive = mostly below about 40%
CHO parental Ca: ATP-evoked calcium signal inhibitors, parental CHO, primary screen, counter-screen for OX1R antagonist project, cell-based, fluorescence, Fluo-8 calcium dye; parental CHO-K1, ATP-induced calcium, Fluo-8 fluorescence; inhibition, % at 5.6 µM; 330,000 compounds, 0.63% hits; AID 463079, 2010;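 active = inhibition above that plate's mean sample inhibition plus 3 SD, cut at about 26% in these data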
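material = parental CHO cells | also added = ATP as calcium-mobilizing challenge | dosing = single point at 5.6 µM | detection = intracellular calcium via Fluo-8 no-wash fluorescent dye | read-out = % inhibition | benchmarks = low control ATP plus DMSO, high control DMSO only | repeats = one well per compound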
TAAR1 antag: human TAAR1 antagonists, primary screen, Fluo-8 calcium fluorescence, CHO RD-HGA16 cells; inhibition, % at 3 µM; 360,000 compounds, 1.5% hits; antagonist; Trace amine-associated receptor 1 (Homo sapiens), Q96RJ0;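 active = inhibition above a per-plate cutoff, the mean inhibition of test compounds on that plate plus 3 SD, cut at about 49% in these data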
Target sequence (Q96RJ0 whole entry, looked up): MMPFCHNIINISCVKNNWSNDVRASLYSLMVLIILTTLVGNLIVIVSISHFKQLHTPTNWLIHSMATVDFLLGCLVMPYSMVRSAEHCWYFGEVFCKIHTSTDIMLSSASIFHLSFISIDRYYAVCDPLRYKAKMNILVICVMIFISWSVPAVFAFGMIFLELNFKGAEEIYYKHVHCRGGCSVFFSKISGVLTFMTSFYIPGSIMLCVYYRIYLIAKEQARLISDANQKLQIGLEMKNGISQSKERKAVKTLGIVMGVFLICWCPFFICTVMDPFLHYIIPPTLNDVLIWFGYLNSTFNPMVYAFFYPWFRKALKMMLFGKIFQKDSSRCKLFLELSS
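Material: CHO RD-HGA16 cells bearing hTAAR1; compound dosing: one-point dosing, 3 µM nominal final; schedule: dye loading 75 min at 37 °C, then 30 min room temperature; measured by: calcium fluorescence with Fluo-8; control set: vehicle and agonist controls; replication: n of 1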
TAAR1 agonist: human TAAR1 agonists, primary screen, Fluo-8 calcium fluorescence, CHO RD-HGA16 cells; Trace amine-associated receptor 1 (Homo sapiens), Q96RJ0; vehicle wells 0%, saturating PEA agonist 100%; activation, % at 3 µM; 360,000 compounds, 0.99% hits; AID 624467, 2012;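 active = activation above the mean activation of all test compounds in the run plus 3 SD, cut at about 38% in these data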
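Test system: RD-HGA16 (CHO) cells co-expressing Gα16 and hTAAR1; dosing: one-point dosing at 3 µM (nominal); timing: 17-24 h seeding, 75 min 37 °C dye, 30 min RT; signal: kinetic Fluo-8 calcium fluorescence; read-out basis: % activation relative to PEA EC100 response; controls: DMSO and PEA EC100; replicates: n 1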
GPR7 antag: GPR7 receptor antagonists, primary screen, cell-based, fluorescence, single concentration; inhibition, % at 4.4 µM; Neuropeptides B/W receptor type 1 (Homo sapiens), P48145; 290,000 compounds, 1.1% hits; GPR7-expressing cells, fluorescence antagonist assay; AID 1861, 2009; in the data active = inhibition above about 16%, passing the limit was not always enough;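 note: cells stimulated with the agonist NPW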
Target sequence (P48145 whole entry, looked up): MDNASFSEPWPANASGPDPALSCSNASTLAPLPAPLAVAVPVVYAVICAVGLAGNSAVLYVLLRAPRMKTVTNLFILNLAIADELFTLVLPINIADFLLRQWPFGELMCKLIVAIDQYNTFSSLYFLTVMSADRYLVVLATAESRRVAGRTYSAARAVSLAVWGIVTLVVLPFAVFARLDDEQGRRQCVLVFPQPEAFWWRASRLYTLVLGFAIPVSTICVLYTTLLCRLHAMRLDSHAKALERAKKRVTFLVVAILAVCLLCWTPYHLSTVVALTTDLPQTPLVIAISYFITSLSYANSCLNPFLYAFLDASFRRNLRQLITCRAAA
OX1R Fluo8 conf: OX1R (HCRTR1) antagonists, confirmation, fluorescence, CHO/OX1R cells, Fluo-8 calcium, orexin A. inhibition, % at 5 µM. orexin A calcium Fluo-8 fluorescence. shares compounds with OX1R antag-1. 1,100 compounds, 38% hits; in the data active = inhibition above about 29%
CHO Ca counter: ATP-evoked calcium inhibition in parental CHO, counter-screen for OX1R antagonist project, cell-based, fluorescence, CHO-K1, triplicate; shares compounds with OX1R antag-1; ATP-induced calcium, Fluo-8 fluorescence; inhibition, % at 5.6 µM; 1,100 compounds, 9.3% hits;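 active = inhibition above a per-plate limit, the mean inhibition of that plate's test compounds plus 3 SD, cut at about 25% in these data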
OX1R HTRF confirm: OX1R (HCRTR1) antagonists, confirmation, cell-based, HTRF | shares compounds with OX1R antag-2 | 1,800 compounds, 49% hits | OX1R-expressing cells, HTRF antagonist assay | inhibition, % at 6.6 µM; in the data active = inhibition above about 55%;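 note: CHO cells expressing OX1R stimulated with orexin A at about EC80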
CHO-K1 HTRF cnt: signal inhibition in parental CHO-K1 cells, counter-screen for OX1R antagonist project, cell-based, HTRF; shares compounds with OX1R antag-2; HTRF counterscreen; inhibition, % at 6.6 µM; 1,800 compounds, 48% hits; AID 493232, 2011; in the data active = inhibition above about 17%
TAAR1 ag confirm: human TAAR1 agonists, retest of hits, confirmation, Fluo-8 calcium fluorescence, CHO RD-HGA16 cells | shares compounds with TAAR1 agonist | scaled: DMSO 0%, maximal phenethylamine 100% | activation, % at 3 µM | 2,400 compounds, 82% hits | AID 651783, 2012;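 active = activation above a cutoff set at the run's mean compound activation plus 3 SD, cut at about 39% in these data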
Ga16 ag counter: nonselective calcium mobilization agonists, CHO-Ga16 cells, counter-screen for hTAAR1 agonist project, cell-based, fluorescence, CHO-Ga16 parental line. 2,400 compounds, 50% hits. shares compounds with TAAR1 agonist. activation, % at 3 µM. Fluo-8 calcium fluorescence; normalized to maximal ATP response, DMSO zero;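 active = activation above the run cutoff, the mean activation over all tested wells plus 3 SD, cut at about 12% in these data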
TAAR1 desens: TAAR1 desensitization by agonist hits, confirmation, counter-screen for TAAR1 agonist project, cell-based, fluorescence, tachyphylaxis; shares compounds with TAAR1 agonist; CHO RD-HGA16 hTAAR1, Fluo-8 calcium, beta-PEA response inhibition; inhibition, % at 3 µM; 2,400 compounds, 46% hits; AID 651951, 2012;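 active = inhibition above the run cutoff, the mean inhibition of all test compounds plus 3 SD, cut at about 49% in these data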;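 note: beta-PEA stimulus applied at its EC80; loss of beta-PEA calcium signal after compound pretreatment read as receptor desensitization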
Ga16 antag count: inhibition of ATP-evoked calcium response in CHO-Ga16 cells, counter-screen for TAAR1 agonist project, cell-based, fluorescence; shares compounds with TAAR1 agonist; CHO-Ga16 ATP-induced calcium, Fluo-8 fluorescence; inhibition, % at 3 µM; 2,400 compounds, 39% hits;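 active = inhibition above the plate's mean compound inhibition plus 3 SD, computed per plate, cut at about 22% in these data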
A number is an active result; n = inactive; x = no result shown.

SMILES	OX1R antag-1	OX1R antag-2	CHO parental Ca	TAAR1 antag	TAAR1 agonist	GPR7 antag	OX1R HTRF confirm	CHO-K1 HTRF cnt	others
O=C(Nc1ccc(-c2nc3ccccc3s2)c(O)c1)C1=COCCO1	n	n	n	n	n	n	x	x
CCOc1ccccc1NC(=O)COC(=O)C(CC(C)C)N1C(=O)C2CC=CCC2C1=O (centres undefined)	n	60.0	n	n	n	n	n	n	OX1R Fluo8 conf=n;CHO Ca counter=n
COc1ccc2c(c1)[nH]c(=O)c1sc3ccccc3c12	n	71.4	n	x	x	n	92.3	n	OX1R Fluo8 conf=39.0;CHO Ca counter=n
CCc1nnc(N/N=C/c2ccc(-c3ccc([N+](=O)[O-])cc3)o2)n1N	n	n	n	n	n	n	x	x
O=c1[nH]n2c(=O)c3c([nH]c2c1N=Nc1cccc(Cl)c1)CCC3	n	n	n	n	n	n	x	x
C=CCOn1c(=O)c(-c2ccc(OC)cc2)[n+]([O-])c2ccccc21	n	98	n	n	n	n	n	48
C/C(=N\NC(=O)c1cc([N+](=O)[O-])cc([N+](=O)[O-])c1)c1ccco1	n	81	n	n	n	n	56	89
O=C(CCN1CCC(c2ccccc2)C1)c1ccccc1 (centres undefined)	n	n	n	x	x	n	x	x
Cc1ccc(C)c(OCCC(=O)NNC(=O)c2ccccc2)c1	n	n	n	n	n	x	x	x	OX1R Fluo8 conf=n;CHO Ca counter=n
Cc1cc(NC(=O)CSc2nc3ccccc3[nH]2)n(-c2ccccc2)n1	60.7	59.9	n	n	n	n	61.9	n	OX1R Fluo8 conf=n;CHO Ca counter=n
CN1CN=C(NS(=O)(=O)c2ccc([N+](=O)[O-])cc2)NC1	n	83	n	n	n	n	n	30
CC1CCN(S(=O)(=O)c2c[nH]c(=O)[nH]c2=O)CC1	n	n	n	n	n	x	x	x
CCSc1nnc(NC(=O)c2ccc3ccccc3n2)s1	78.8	93.5	n	n	n	n	92.0	n	OX1R Fluo8 conf=43.5;CHO Ca counter=n
C/C(=N/NC(=O)c1ccncc1)c1cc2ccc(O)cc2oc1=O	n	n	n	n	90	n	x	x	OX1R Fluo8 conf=66;CHO Ca counter=54;TAAR1 ag confirm=134;Ga16 ag counter=153;TAAR1 desens=n;Ga16 antag count=n
COC(=O)C1=C(C)N(C)C(=NCc2ccccc2C(F)(F)F)NC1c1ccc(F)cc1 (centres undefined)	x	x	x	n	n	x	x	x
Cc1ccn2c(NCc3ccccc3)c(-c3cccc(SC4CCCCC4)c3)nc2c1	n	n	n	n	n	x	x	x	OX1R Fluo8 conf=n;CHO Ca counter=n
Cc1cc(C(=O)COC(=O)c2ccc(O)cc2O)c(C)n1-c1ccccc1	n	n	n	n	n	x	x	x	OX1R Fluo8 conf=n;CHO Ca counter=n
N#Cc1ccccc1NC(=O)C(=O)NCC1CCCN1S(=O)(=O)c1cccs1 (centres undefined)	n	n	n	n	n	x	x	x	OX1R Fluo8 conf=n;CHO Ca counter=n
CNS(=O)(=O)c1ccc2c3c(cccc13)C(=O)N2	x	x	x	n	n	n	x	x
O=C(Nc1ccccc1)C1C2CCC3C(CCC21)C3(Cl)Cl (centres undefined)	n	n	n	n	n	n	x	x
O=C(Nc1nnc(-c2ccccc2Cl)o1)c1nc2ccccc2s1	n	n	n	74	134	n	x	x	OX1R Fluo8 conf=n;CHO Ca counter=n;TAAR1 ag confirm=113;Ga16 ag counter=81;TAAR1 desens=64;Ga16 antag count=36
N#CCCn1cc(/C=N/NC(N)=S)c(-c2ccc(-c3ccccc3)cc2)n1	n	n	n	n	n	n	x	x	OX1R Fluo8 conf=n;CHO Ca counter=n
COc1ccc(C(=O)NNC(=S)NC(=O)c2cccs2)cc1	n	n	n	n	103	n	x	x	OX1R Fluo8 conf=n;CHO Ca counter=n;TAAR1 ag confirm=67;Ga16 ag counter=40;TAAR1 desens=n;Ga16 antag count=26
Cc1cc(O)cc(=O)n1-c1cccc(Br)c1	x	x	x	n	n	x	x	x
CNC(=S)N(C1=NCC(c2ccc([N+](=O)[O-])cc2)S1)c1ccccc1 (centres undefined)	n	n	n	n	n	n	x	x	OX1R Fluo8 conf=n;CHO Ca counter=n
SMILES	OX1R antag-1	OX1R antag-2	CHO parental Ca	TAAR1 antag	TAAR1 agonist	GPR7 antag	OX1R HTRF confirm	CHO-K1 HTRF cnt	others
O=C(Nc1ccc2c(c1)OCCO2)c1ccc2ccccc2n1	n	107.4	n	n	n	n	86.8	n	OX1R Fluo8 conf=n;CHO Ca counter=n
CCc1ccc(C(=O)/C=C/c2cnn(C)c2C)s1	n	n	n	n	n	n	x	x
CCc1nc2ccc(C(=O)NCCc3ccccn3)cn2c1N(C)CCC(C)C	x	x	x	n	n	x	x	x
Cc1cccnc1NC(=O)c1ccc([N+](=O)[O-])o1	n	116	n	n	n	n	n	58
CN(C)C(CNC(=O)c1cc2ccccc2oc1=O)c1ccccc1 (centres undefined)	n	92	n	n	n	n	n	43
COc1ccc(/C=C/C(=O)OCC(=O)c2c(C)[nH]c3ccccc23)cc1OC	49.2	76.0	n	n	n	n	80.0	n	OX1R Fluo8 conf=43.8;CHO Ca counter=n
O=C(Nc1nnc(-c2ccc(Cl)cc2)o1)c1nc2ccccc2s1	n	n	n	n	92	n	x	x	OX1R Fluo8 conf=n;CHO Ca counter=n;TAAR1 ag confirm=85;Ga16 ag counter=71;TAAR1 desens=50;Ga16 antag count=54
